Data from publication PMC4874899 (Cell chemical biology, 2016).

Tests used:
[1] = system: mEmerald-TGOLN2 transport; experiment: Retrograde transport of the TGN marker mEmerald-TGOLN2; type: cell-based; settings: retro-2 20 µM
cells [2] = experiment: Cytosolic penetration / endosomal escape by fluorescence microscopy; type: cell-based; settings: retro-2 20 µM, 30 min prior to dfTAT (3 µM, 1 h)
In short: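 Cells at 80–90% confluency (48 h) pretreated 30 min with 20 µM retro-2, then 3 µM dfTAT for 1 h at 37 °C in serum-free L-15. Washed with heparin-containing L-15 (1 mg/mL); SYTOX (5 µM) stained cells excluded. Imaged at 37 °C; % nucleoli-positive cells of bright-field total, >500 cells per experiment, triplicates; t-test.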

[3] = system: L.E. LUVs (77:19:4 BMP:PC:PE); settings: monomeric TAT; ref Yang et al., 2010; cited from earlier work
cells [4] = settings: ref Gao et al., 2009; Gillmeister et al., 2011; Lee et al., 2010; cited from earlier work

Row | Compound | inhibition of transport of TGN marker mEmerald-TGOLN2 [1] | effect on dfTAT-mediated endosomal escape (cells [2]) | effect on BMP-containing liposomes [3] | escape from the endocytic pathway (cells [4])
1 | Cc1ccc(C=Nc2ccccc2C(=O)Nc2ccccc2)s1 [retro-2] | capable of inhibiting the transport | had no effect on dfTAT-mediated escape |  | 
2 | RKKRRQRRR [TAT] |  |  | leaky fusion | only at a very low efficiency
